Data reported in ChEMBL document CHEMBL3627695, “1-Benzyl-2-methyl-3-indolylmethylene barbituric acid derivatives: Anti-cancer agents that target nucleophosmin 1 (NPM1)” (Bioorg Med Chem, 2015).

How the values were obtained:
CCRF-CEM = experiment: Anticancer activity against human CCRF-CEM cells after 48 hrs by sulforhodamine B assay; type: functional
In short: (§1)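 NCI-60 human tumour cell line panel. Compounds dissolved in DMSO/H2O and tested at five 10-fold dilutions (10⁻⁴ M to 10⁻⁸ M) for 48 hr. GI50 is the molar concentration giving 50% reduction in net cell growth relative to cell numbers on day 0.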

HL-60(TB) = experiment: Anticancer activity against human HL-60(TB) cells after 48 hrs by sulforhodamine B assay; type: functional; conditions: HL-60, 48 h; in short: as §1
K562 = experiment: Anticancer activity against human K562 cells after 48 hrs by sulforhodamine B assay; type: functional; conditions: K562, 48 h; in short: as §1
[1] = Anticancer activity against human MOLT4 cells after 48 hrs by sulforhodamine B assay; type: functional; conditions: MOLT-4, 48 h; in short: as §1
[2] = Anticancer activity against human RPMI8226 cells after 48 hrs by sulforhodamine B assay; type: functional; conditions: RPMI-8226, 48 h; in short: as §1
SR = experiment: Anticancer activity against human SR cells after 48 hrs by sulforhodamine B assay; type: functional
In short: (§2)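 NCI-60 panel protocol. Compounds were dissolved in DMSO/H2O and tested at five 10-fold concentrations (10⁻⁴ to 10⁻⁸ M) with 48 hr incubation. GI50 is the molar concentration giving a 50% reduction in net cell growth relative to cell numbers on day 0.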

A549 = experiment: Anticancer activity against human A549/ATCC cells after 48 hrs by sulforhodamine B assay; type: functional; conditions: A549, 48 h; in short: as §1
HOP-62 = experiment: Anticancer activity against human HOP62 cells after 48 hrs by sulforhodamine B assay; type: functional; conditions: HOP-62, 48 h; in short: as §1
[3] = Anticancer activity against human HOP92 cells after 48 hrs by sulforhodamine B assay; type: functional; conditions: HOP-92, 48 h; in short: as §1
NCI-H226 = experiment: Anticancer activity against human NCI-H226 cells after 48 hrs by sulforhodamine B assay; type: functional; conditions: NCI-H226, 48 h; in short: as §1
NCI-H322M = experiment: Anticancer activity against human NCI-H322M cells after 48 hrs by sulforhodamine B assay; type: functional; in short: as §1
NCI-H460 = experiment: Anticancer activity against human NCI-H460 cells after 48 hrs by sulforhodamine B assay; type: functional; conditions: NCI-H460, 48 h; in short: as §1
NCI-H522 = experiment: Anticancer activity against human NCI-H522 cells after 48 hrs by sulforhodamine B assay; type: functional; conditions: NCI-H522, 48 h; in short: as §1
[4] = Anticancer activity against human COLO205 cells after 48 hrs by sulforhodamine B assay; type: functional; conditions: COLO 205, 48 h; in short: as §1
[5] = Anticancer activity against human HCC2998 cells after 48 hrs by sulforhodamine B assay; type: functional; conditions: HCC 2998, 48 h; in short: as §1
HCT-116 = experiment: Anticancer activity against human HCT116 cells after 48 hrs by sulforhodamine B assay; type: functional; conditions: HCT-116, 48 h; in short: as §1
HCT-15 = experiment: Anticancer activity against human HCT15 cells after 48 hrs by sulforhodamine B assay; type: functional; conditions: HCT-15, 48 h; in short: as §1
HT-29 = experiment: Anticancer activity against human HT-29 cells after 48 hrs by sulforhodamine B assay; type: functional; conditions: HT-29, 48 h; in short: as §1
KM12 = experiment: Anticancer activity against human KM12 cells after 48 hrs by sulforhodamine B assay; type: functional; conditions: KM12, 48 h; in short: as §1
SW-620 = experiment: Anticancer activity against human SW620 cells after 48 hrs by sulforhodamine B assay; type: functional; conditions: SW-620, 48 h; in short: as §2
SF-268 = experiment: Anticancer activity against human SF268 cells after 48 hrs by sulforhodamine B assay; type: functional; conditions: SF-268, 48 h; in short: as §1
[6] = Anticancer activity against human SF295 cells after 48 hrs by sulforhodamine B assay; type: functional; conditions: SF-295, 48 h; in short: as §1
[7] = Anticancer activity against human SF539 cells after 48 hrs by sulforhodamine B assay; type: functional; conditions: SF-539, 48 h; in short: as §1
SNB-19 = experiment: Anticancer activity against human SNB19 cells after 48 hrs by sulforhodamine B assay; type: functional; conditions: SNB-19, 48 h; in short: as §1
SNB-75 = experiment: Anticancer activity against human SNB75 cells after 48 hrs by sulforhodamine B assay; type: functional; conditions: SNB-75, 48 h; in short: as §1
U-251 = experiment: Anticancer activity against human U251 cells after 48 hrs by sulforhodamine B assay; type: functional; conditions: U-251, 48 h; in short: as §2
[8] = Anticancer activity against human LOXIMVI cells after 48 hrs by sulforhodamine B assay; type: functional; conditions: LOX IMVI; in short: as §1
Malme-3M = experiment: Anticancer activity against human MALME-3M cells after 48 hrs by sulforhodamine B assay; type: functional; in short: as §1
M14 = experiment: Anticancer activity against human M14 cells after 48 hrs by sulforhodamine B assay; type: functional; conditions: M14, 48 h; in short: as §1
MDA-MB-435 = experiment: Anticancer activity against human MDA-MB-435 cells after 48 hrs by sulforhodamine B assay; type: functional; conditions: MDA-MB-435, 48 h; in short: as §1
SK-MEL-2 = experiment: Anticancer activity against human SK-MEL-2 cells after 48 hrs by sulforhodamine B assay; type: functional; conditions: SK-MEL-2, 48 h; in short: as §1
SK-MEL-28 = experiment: Anticancer activity against human SK-MEL-28 cells after 48 hrs by sulforhodamine B assay; type: functional; conditions: SK-MEL-28, 48 h; in short: as §1
SK-MEL-5 = experiment: Anticancer activity against human SK-MEL-5 cells after 48 hrs by sulforhodamine B assay; type: functional; conditions: SK-MEL-5, 48 h; in short: as §1
UACC-257 = experiment: Anticancer activity against human UACC257 cells after 48 hrs by sulforhodamine B assay; type: functional; conditions: UACC-257, 48 h; in short: as §2
IGROV-1 = experiment: Anticancer activity against human IGROV1 cells after 48 hrs by sulforhodamine B assay; type: functional; conditions: IGROV-1, 48 h; in short: as §1
OVCAR-3 = experiment: Anticancer activity against human OVCAR3 cells after 48 hrs by sulforhodamine B assay; type: functional; conditions: OVCAR-3, 48 h; in short: as §1
OVCAR-4 = experiment: Anticancer activity against human OVCAR4 cells after 48 hrs by sulforhodamine B assay; type: functional; conditions: OVCAR-4, 48 h; in short: as §1
OVCAR-5 = experiment: Anticancer activity against human OVCAR5 cells after 48 hrs by sulforhodamine B assay; type: functional; conditions: OVCAR-5, 48 h; in short: as §1
OVCAR-8 = experiment: Anticancer activity against human OVCAR8 cells after 48 hrs by sulforhodamine B assay; type: functional; conditions: OVCAR-8, 48 h; in short: as §1
[9] = Anticancer activity against human NCI-ADR-RES cells after 48 hrs by sulforhodamine B assay; type: functional; in short: as §1
SK-OV-3 = experiment: Anticancer activity against human SKOV3 cells after 48 hrs by sulforhodamine B assay; type: functional; conditions: SK-OV-3, 48 h; in short: as §1
786-0 = experiment: Anticancer activity against human 786-0 cells after 48 hrs by sulforhodamine B assay; type: functional; conditions: 786-0, 48 h; in short: as §1
A498 = experiment: Anticancer activity against human A498 cells after 48 hrs by sulforhodamine B assay; type: functional; conditions: A498, 48 h; in short: as §1
ACHN = experiment: Anticancer activity against human ACHN cells after 48 hrs by sulforhodamine B assay; type: functional; in short: as §1
CAKI-1 = experiment: Anticancer activity against human Caki1 cells after 48 hrs by sulforhodamine B assay; type: functional; conditions: CAKI-1, 48 h; in short: as §1
[10] = Anticancer activity against human RXF393 cells after 48 hrs by sulforhodamine B assay; type: functional; conditions: RXF 393, 48 h; in short: as §1
SN12C = experiment: Anticancer activity against human SN12C cells after 48 hrs by sulforhodamine B assay; type: functional; in short: as §1
TK-10 = experiment: Anticancer activity against human TK10 cells after 48 hrs by sulforhodamine B assay; type: functional; conditions: TK-10, 48 h; in short: as §2
UO-31 = experiment: Anticancer activity against human UO31 cells after 48 hrs by sulforhodamine B assay; type: functional; conditions: UO-31, 48 h; in short: as §2
DU-145 = experiment: Anticancer activity against human DU145 cells after 48 hrs by sulforhodamine B assay; type: functional; conditions: DU-145, 48 h; in short: as §1
MCF7 = experiment: Anticancer activity against human MCF7 cells after 48 hrs by sulforhodamine B assay; type: functional; conditions: MCF7, 48 h; in short: as §1
MDA-MB-231 = experiment: Anticancer activity against human MDA-MB-231 cells after 48 hrs by sulforhodamine B assay; type: functional; conditions: MDA-MB-231, 48 h; in short: as §1
[11] = Anticancer activity against human Hs 578T cells after 48 hrs by sulforhodamine B assay; type: functional; in short: as §1
BT-549 = experiment: Anticancer activity against human BT549 cells after 48 hrs by sulforhodamine B assay; type: functional; conditions: BT-549, 48 h; in short: as §1
T47D = experiment: Anticancer activity against human T47D cells after 48 hrs by sulforhodamine B assay; type: functional; in short: as §2
MDA-MB-468 = experiment: Anticancer activity against human MDA-MB-468 cells after 48 hrs by sulforhodamine B assay; type: functional; conditions: MDA-MB-468, 48 h; in short: as §1
[12] = (§3) Anticancer activity against human OCI-AML3 cells expressing mutant NPM1 assessed as apoptosis for 48 hrs by annexin-V and TO-PRO3 staining based flow cytometry; type: functional, cell-based; conditions: OCI-AML-3, 48 h
In short: (§4)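 OCI-AML3 cells (NPM1c+) in logarithmic growth, passaged 2–3 times weekly. Cells were exposed to the indicated compound concentrations for 48 hr, then stained with annexin V and TO-PRO 3. Percent apoptotic cells was read by flow cytometry. AP50 is the concentration at which 50% of cells undergo apoptosis.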

OCI-AML-3 = experiment: as §3; type: functional, cell-based; in short: as §4

COC(=O)c1ccc(Cn2c(C)c(C=C3C(=O)NC(=S)NC3=O)c3ccccc32)cc1
GI50 (CCRF-CEM): 340 nM | GI50 (HL-60(TB)): 220 nM | GI50 (K562): 270 nM | GI50 [1]: 350 nM | GI50 [2]: 310 nM | GI50 (SR): 320 nM | GI50 (A549): 1360 nM | GI50 (HOP-62): 390 nM | GI50 [3]: 250 nM | GI50 (NCI-H226): 410 nM | GI50 (NCI-H322M): 530 nM | GI50 (NCI-H460): 330 nM | GI50 (NCI-H522): 250 nM | GI50 [4]: 200 nM | GI50 [5]: 400 nM | GI50 (HCT-116): 260 nM | GI50 (HCT-15): 330 nM | GI50 (HT-29): 310 nM | GI50 (KM12): 310 nM | GI50 (SW-620): 400 nM | GI50 (SF-268): 420 nM | GI50 [6]: 350 nM | GI50 [7]: 220 nM | GI50 (SNB-19): 1050 nM | GI50 (SNB-75): 460 nM | GI50 (U-251): 320 nM | GI50 [8]: 320 nM | GI50 (Malme-3M): 1480 nM | GI50 (M14): 330 nM | GI50 (MDA-MB-435): 220 nM | GI50 (SK-MEL-2): 1120 nM | GI50 (SK-MEL-28): 1050 nM | GI50 (SK-MEL-5): 1130 nM | GI50 (UACC-257): 800 nM | GI50 (IGROV-1): 510 nM | GI50 (OVCAR-3): 300 nM | GI50 (OVCAR-4): 460 nM | GI50 (OVCAR-5): 420 nM | GI50 (OVCAR-8): 320 nM | GI50 [9]: 350 nM | GI50 (SK-OV-3): 450 nM | GI50 (786-0): 320 nM | GI50 (A498): 190 nM | GI50 (ACHN): 510 nM | GI50 (CAKI-1): 500 nM | GI50 [10]: 300 nM | GI50 (SN12C): 410 nM | GI50 (TK-10): 310 nM | GI50 (UO-31): 410 nM | GI50 (DU-145): 340 nM | GI50 (MCF7): 400 nM | GI50 (MDA-MB-231): 380 nM | GI50 [11]: 220 nM | GI50 (BT-549): 310 nM | GI50 (T47D): 1860 nM | GI50 (MDA-MB-468): 340 nM | AC50 [12]: 1750 nM | Activity (OCI-AML-3): Dose-dependent effect
